The subject of data set [1] is Bifidobacterium. In words: Antimicrobial activity against Bifidobacterium in three-stage chemostat gut model assessed as log reduction in bacterial count at 139 mg/liter administered every 12 hrs for 7 days. Type of data set: functional. The gist of the method: (§1)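 Three-stage anaerobic chemostat (37°C, N2-sparged; vessels at pH 5.5, 6.2 and 6.8; 66.7 h total retention) primed with 10% (wt/vol) pooled C. difficile-negative feces from healthy elderly donors. Instillation began on day 21. Vessel 2 and 3 samples were diluted 10-fold serially to 10–7 in prereduced peptone water and plated on selective agars in triplicate; counts are log10 CFU/ml.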

Data set [2] is described as follows: Drug level in human feces. Type of data set: ADME, tissue-based.
In a further data set the test system is Bacteroides sp. Briefly: Antimicrobial activity against Bacteroides sp. in three-stage chemostat gut model assessed as log reduction in bacterial count at 63 mg/liter administered daily for 7 days. Type of data set: functional. Put shortly:
as §1

In another data set the test system is Clostridium. In words: Antimicrobial activity against Clostridium in three-stage chemostat gut model assessed as log reduction in bacterial count at 63 mg/liter administered daily for 7 days. Type of data set: functional. The gist of the method:
as §1

The subject of the next data set is Enterococcus. Briefly: Antimicrobial activity against Enterococcus in three-stage chemostat gut model assessed as log reduction in bacterial count at 63 mg/liter administered daily for 7 days. Type of data set: functional, organism-based. The gist of the method: as §1
Data set [3] concerns Clostridioides difficile. Briefly: Induction of cytotoxin production in Clostridium difficile PCR ribotype 027 in three-stage chemostat gut model at 63 mg/liter administered daily for 7 days measured after 2 days. Type of data set: functional, organism-based. The gist of the method:
(§2)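 Gut model as above; on day 21 drug instillation began and a second C. difficile spore inoculum was added to vessel 1. Sample supernatants (16,000 x g) were diluted serially to 10–7 in PBS pH 7.4 and applied to Vero monolayers at 37°C in 5% CO2. Cell rounding was read at 24 and 48 h, and titers are given in relative units.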

Data set [4] has as its system Clostridioides difficile. In words: Antimicrobial activity against Clostridium difficile PCR ribotype 001 expressing gyrB Glu466Lys mutant grown on fluoroquinolone-containing medium after 48 hrs. Type of data set: functional. The settings on record: PCR ribotype 001, 48 h.
Data set [5] concerns Lactobacillus. Briefly: Antimicrobial activity against Lactobacillus in three-stage chemostat gut model assessed as log reduction in bacterial count at 63 mg/liter administered daily for 7 days. Type of data set: functional. The gist of the method: as §1
Data set [6] relates to Clostridioides difficile. In words: Induction of cytotoxin production in Clostridium difficile PCR ribotype 001 in three-stage chemostat gut model at 63 mg/liter administered daily for 7 days measured after 3 days. Type of data set: functional, organism-based. Put shortly:
as §2

Data set [7] deals with Clostridioides difficile. In words: Antimicrobial activity against Clostridium difficile PCR ribotype 027 expressing gyrB Glu466Lys mutant grown on fluoroquinolone-containing medium after 48 hrs. The settings on record: PCR ribotype 027, 48 h. Type of data set: functional.
Data set [8] deals with Lactobacillus. Briefly: Antimicrobial activity against Lactobacillus in three-stage chemostat gut model assessed as log reduction in bacterial count at 43 mg/liter administered daily for 7 days. Type of data set: functional. The gist of the method: as §1
Data set [9] has as its system Bifidobacterium. Briefly: Antimicrobial activity against Bifidobacterium in three-stage chemostat gut model assessed as log reduction in bacterial count at 43 mg/liter administered daily for 7 days. Type of data set: functional. The gist of the method:
as §1

The source made the active and inactive calls. No cut-off for these calls is given here.

The values below come from ChEMBL document CHEMBL1649112, “Effects of exposure of Clostridium difficile PCR ribotypes 027 and 001 to fluoroquinolones in a human gut model” (Antimicrob Agents Chemother, 2009).

In the case of `O=C(O)c1cn(C2CC2)c2cc(N3CCNCC3)c(F)cc2c1=O` [CIPROFLOXACIN], the outcome in the data set with Bifidobacterium [1] was Active. This compound also gave a Drug uptake in [2] of 139 mg/kg.
In general, MIC refers to the lowest concentration found to suppress growth. In the case of `C[C@H]1COc2c(N3CCN(C)CC3)c(F)cc3c(=O)c(C(=O)O)cn1c23.C[C@H]1COc2c(N3CCN(C)CC3)c(F)cc3c(=O)c(C(=O)O)cn1c23.O` [LEVOFLOXACIN], the FC in the data set on Bacteroides sp. was determined as 1. Besides, the outcome in the data set with Clostridium, with Enterococcus and with Lactobacillus [5] was inactive. Also, the outcome in the data set with Clostridioides difficile [3] and in the data set with Clostridioides difficile [6] was Active. The MIC against Clostridioides difficile [4] and against Clostridioides difficile [7] was 256 µg/mL in each case. This compound came in with a Drug uptake in [2] of 94 mg/kg.
For `COc1c(N2C[C@@H]3CCCN[C@@H]3C2)c(F)cc2c(=O)c(C(=O)O)cn(C3CC3)c12` [MOXIFLOXACIN], the result in the data set on Lactobacillus [8] and with Bifidobacterium [9] was inactive. This compound also returned a Drug uptake in data set [2] of 66 mg/kg.
